{"data": "Experimental data gathered from unrelated publications", "target": "Calcium/calmodulin-dependent protein kinase type II subunit delta (CAMK2D, Homo sapiens, UniProt Q13557)", "note": "Compare with care: the assays were run in different laboratories."}
{"Compound": "COc1ccc2c(c1)O[C@H](c1ccc(OC)c(OC)c1)C[C@@H]2NC(=O)C1(c2ccc3c(c2)OC(F)(F)O3)CC1", "observed": "cell-free assay", "method": "competition with immobilised ligand", "concentration": "1 µM", "quantity": "remaining binding", "value": "100%"}
{"Compound": "COc1cc(Cl)c(C(=O)N[C@@H](CN[C@H]2CC[C@@H](N)CC2)Cc2ccc(C#N)cc2)cc1-c1ccc(CN[C@H](C)c2ccc(C)cc2)o1", "observed": "enzyme activity", "mode": "inhibitor", "concentration": "1 µM", "quantity": "remaining activity", "value": "100%"}
{"Compound": "O=C1Nc2ccc(Cl)cc2C1=Cc1cc(Cl)c(O)c(Cl)c1", "observed": "cell-free assay", "concentration": "0.5 µM", "quantity": "remaining signal", "value": "80.2%"}
{"Compound": "NS(=O)(=O)c1cc(NC(=O)Cc2ccccc2)ccc1Oc1cccc(Cl)c1", "observed": "cell-free assay", "method": "competition with immobilised ligand", "concentration": "1 µM", "quantity": "remaining binding", "value": "97%"}
{"Compound": "Cc1ccc(NC(=O)c2ccc(C)c(C(F)(F)F)c2)cc1C#Cc1nn(C2CCC(O)CC2)c2ncnc(N)c12 (stereo not shown)", "observed": "cell-free assay", "concentration": "10 µM", "quantity": "remaining signal", "value": "89%"}
{"Compound": "CC(C)c1ccc(NC(=O)c2cccs2)c(-c2nc3ccccc3[nH]c2=O)c1", "observed": "enzyme activity", "mode": "inhibitor", "concentration": "1 µM", "quantity": "activity vs control", "value": "102%"}
{"Compound": "C#Cc1cccc(Nc2ncnc3cc(OCCOC)c(OCCOC)cc23)c1", "observed": "cell-free assay", "concentration": "0.5 µM", "quantity": "remaining signal", "value": "95.1%"}
{"Compound": "COc1cccc(CNC(=O)c2nc3scc(COCc4ccc(C(=O)O)cc4)c3c(=O)[nH]2)c1", "observed": "cell-free assay", "method": "competition with immobilised ligand", "concentration": "1 µM", "quantity": "remaining binding", "value": "100%"}
{"Compound": "CNC(=O)c1cc(Oc2ccc(NC(=O)Nc3ccc(Cl)c(C(F)(F)F)c3)cc2)ccn1", "observed": "enzyme activity", "mode": "inhibitor", "concentration": "10 µM", "quantity": "inhibition", "value": "79%"}
{"Compound": "O=C(Nc1cnn(-c2csc(C(=O)NC3COC3)c2)c1)Nc1ccccc1Cl", "observed": "enzyme activity", "mode": "inhibitor", "concentration": "5 µM", "quantity": "remaining activity", "value": "103%"}
{"Compound": "Cc1ccc(Nc2nccc(N(C)c3ccc4c(C)n(C)nc4c3)n2)cc1S(N)(=O)=O", "observed": "enzyme activity", "mode": "inhibitor", "concentration": "0.3 µM", "quantity": "inhibition", "value": "63%"}
{"Compound": "Cc1ccc(-n2nc(C(C)(C)C)cc2NC(=O)Nc2ccc(OCCN3CCOCC3)c3ccccc23)cc1", "observed": "enzyme activity", "mode": "inhibitor", "concentration": "10 µM", "quantity": "inhibition", "value": "22%"}
{"Compound": "COc1cc(Nc2c(C#N)cnc3cc(OCCCN4CCN(C)CC4)c(OC)cc23)c(Cl)cc1Cl", "observed": "cell-free assay", "concentration": "0.5 µM", "quantity": "remaining signal", "value": "94.6%"}
{"Compound": "O=C1NC(c2ccccn2)Sc2ccccc21 (stereo not shown)", "observed": "cell-free assay", "method": "competition with immobilised ligand", "concentration": "1 µM", "quantity": "remaining binding", "value": "75%"}
{"Compound": "Cc1cnc(NC2CCOCC2)nc1-n1cnc(C(=O)NC(CN)c2cc(F)cc(Cl)c2)c1 (stereo not shown)", "observed": "enzyme activity", "mode": "inhibitor", "method": "radiometric", "concentration": "1 µM", "quantity": "remaining activity", "value": "91%"}
{"Compound": "O=C(NCc1ncc(C(F)(F)F)cc1Cl)c1ccc2c(c1)C1(CCS(=O)(=O)CC1)[C@H](C1CC1)N2S(=O)(=O)c1ccc(F)cc1", "observed": "cell-free assay", "method": "competition with immobilised ligand", "concentration": "1 µM", "quantity": "remaining binding", "value": "100%"}
{"Compound": "CCCCNc1ncc2c(-c3ccc(F)cc3)nn(C[C@H]3CC[C@H](N)CC3)c2n1", "observed": "target engagement in cells", "mode": "inhibitor", "method": "chemoproteomics", "concentration": "20 mM", "quantity": "inhibition", "value": "44.3%"}
{"Compound": "CC1=C(C#N)[C@@H](c2ccc3[nH]nc(C)c3c2)C(C#N)=C(c2ccc(Cl)cc2)N1", "observed": "cell-free assay", "method": "competition with immobilised ligand", "concentration": "1 µM", "quantity": "remaining binding", "value": "82.1%"}
{"Compound": "CC(C)(C)c1nc2c(s1)c1nc(N)ncc1c1ccc(NS(=O)(=O)c3c(F)cccc3F)c(F)c12", "observed": "enzyme activity", "mode": "inhibitor", "method": "radiometric", "concentration": "1 µM", "quantity": "remaining activity", "value": "96%"}
